bCat nuc transl = modulators of beta-catenin nuclear translocation | HeLa beta-catenin nuclear translocation, immunofluorescence imaging | nuclear translocation activity, % at 5 µM | 0.3% of 190,000 active;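 active means nuclear translocation activity above 50% at 5 µM, with a well cell count of 50 or more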;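 further: per-cell ratio of nuclear to cytoplasmic median beta-catenin stain intensity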
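test system = HeLa cells, endogenous beta-catenin | dosing = single 5 µM dose plus 0.02–20 µM confirmation series | times = compound treatment 24 h, 37°C, 5% CO2 | technique = beta-catenin immunofluorescence imaging with DAPI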
ABCG2 inh = human ABCG2 inhibition, ABCB1 as counter-screen; 0.1% of 190,000 active; inhibition, % at 6.6 µM; IgMXP3 cells, JC-1 efflux, flow cytometry;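 active means inhibition above 80%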
Target sequence (Q9UNQ0 whole entry, looked up): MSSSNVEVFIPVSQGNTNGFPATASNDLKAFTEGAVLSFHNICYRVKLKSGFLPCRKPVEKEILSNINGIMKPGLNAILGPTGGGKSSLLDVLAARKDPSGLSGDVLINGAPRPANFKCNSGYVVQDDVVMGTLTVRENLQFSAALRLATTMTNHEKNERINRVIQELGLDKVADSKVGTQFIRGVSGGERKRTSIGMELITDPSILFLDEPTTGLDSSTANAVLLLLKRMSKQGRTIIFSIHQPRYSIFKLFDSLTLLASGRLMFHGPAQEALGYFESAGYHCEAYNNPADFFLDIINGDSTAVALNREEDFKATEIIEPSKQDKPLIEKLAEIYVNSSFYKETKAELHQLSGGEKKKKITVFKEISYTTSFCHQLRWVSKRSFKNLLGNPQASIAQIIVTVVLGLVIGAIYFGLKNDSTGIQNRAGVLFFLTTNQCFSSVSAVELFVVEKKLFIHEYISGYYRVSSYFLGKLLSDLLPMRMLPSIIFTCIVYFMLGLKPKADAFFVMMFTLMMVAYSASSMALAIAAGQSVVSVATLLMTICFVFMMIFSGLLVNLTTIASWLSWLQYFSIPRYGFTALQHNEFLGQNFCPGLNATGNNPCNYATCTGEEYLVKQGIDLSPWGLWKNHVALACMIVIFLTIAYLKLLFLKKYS
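Incubation: cells with compound and JC-1, 10 min at 25 °C, rotating, no wash / Test system: IgMXP3 (ABCG2) plus far-red-tagged CCRF-Adr (ABCB1) cells / Compound dosing: one concentration, 6.6 µM final / Also added: JC-1 fluorescent substrate / Evaluation: efflux inhibition in percent versus controls / Detection: flow cytometry, 530 nm JC-1 signal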
PKD1 kinase inh = PKD1 (human) kinase inhibition; PKD1 kinase fluorescence polarization assay; 0.056% of 200,000 active; inhibition, % (no concentration beside the values); in the data active means inhibition above about 50%
MT stabilize HCS = microtubule stabilization, imaging screen; 0.83% of 200,000 active; % tubulin-high responders, % at 10 µM; HeLa tubulin immunostaining HCS, 24 h; share of cells brighter than vehicle mean+2SD; AID 2205;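 active means plate Z-score above 3 for both tubulin-high and condensed-nucleus cell shares, with cell loss under 80%, at 10 µM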;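 further: anti alpha tubulin signal scored within the nucleus-defined area of each cell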
ABCB1 inh = human ABCB1 inhibition, ABCG2 as counter-screen. P08183. CCRF-Adr cells, JC-1 efflux, flow cytometry. inhibition, % at 6.6 µM. 0.067% of 190,000 active. AID 1326; in the data active means inhibition above about 40%;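 further: higher value means more JC-1 retained so stronger ABCB1 efflux block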
ABCB1 single pt = confirmation of human ABCB1 transporter inhibitors, ABCG2 counter-screen | shares compounds with ABCG2 inh | CCRF-Adr cells, JC-1 efflux, flow cytometry | inhibition, % at 6.6 µM | 7% of 270 active | AID 1451;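 active means inhibition of pump activity above 50%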
ABCG2 confirm = inhibits human ABCG2 efflux, confirmed at single point; shares compounds with ABCG2 inh; AID 1453; 6% of 270 active; inhibition, % at 6.6 µM; IgMXP3 cells, JC-1 efflux, flow cytometry;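 active means inhibition above 50%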
IgMXP3 fluor = compound fluoresces at 488/530 nm in IgMXP3 cells | compound autofluorescence 488/530 nm, flow; hits give high values | shares compounds with ABCG2 inh | fluorescence at 6.6 µM | 30% of 270 active;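 active means fluorescence in ABCG2-expressing cells above the plate's control-well mean plus 3 SD, cut at about 15 in these data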
CCRF-Adr fluor = CCRF-Adr autofluorescence flag for ABCB1 confirmation; shares compounds with ABCG2 inh; CCRF-Adr cells, compound autofluorescence 488/530 nm, flow cytometry; hits give high values; fluorescence at 6.6 µM; 30% of 270 active; AID 1483;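 active means fluorescence beyond the plate control mean plus 3 SD, with a fluorescence-to-maximum score over 2, cut at about 25 in these data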
Of the large screens only hits and unclear results are named; the others gave an inactive call (follow-up assays come after a bar, where shown). Sampled rows, rich in hits. Any-hit rate of the full collection: about 1%.

O=C(CCc1nnc(CCc2c[nH]c3ccccc23)o1)NC1CCC1	none (no result: ABCG2 inh, PKD1 kinase inh, MT stabilize HCS, ABCB1 inh)
COc1ccc(C2Cc3ccccc3C(=O)O2)cc1 (configuration not stated)	none (no result: bCat nuc transl)
COc1ccc(OC)c(C(=O)COC(=O)c2cc(C)oc2C)c1	none | ABCB1 single pt inactive | ABCG2 confirm inactive | IgMXP3 fluor inactive | CCRF-Adr fluor inactive
CCN(CC)c1ccc(/C=C(\C#N)C(=O)c2ccc(Br)cc2)cc1	ABCG2 inh active, ABCB1 inh 181.2 | ABCB1 single pt inactive | ABCG2 confirm inactive | IgMXP3 fluor 743 | CCRF-Adr fluor 814
COc1ccc(C2c3c(ccc4ccccc34)Oc3ncn4nc(-c5ccco5)nc4c32)cc1 (configuration not stated)	none
Cc1c(Cl)c([N+](=O)[O-])nn1CCCC(=O)Nc1cc(Oc2ccccc2)cc([N+](=O)[O-])c1	ABCG2 inh 84.9 | ABCB1 single pt inactive | ABCG2 confirm inactive | IgMXP3 fluor inactive | CCRF-Adr fluor inactive
CC1=NN(C(=S)Nc2ccccc2)C(c2ccccc2)C1 (configuration not stated)	none (no result: bCat nuc transl)
COc1ccc(C(=O)Cn2nnc(-c3ccccc3NC(=O)C3CC3)n2)cc1	ABCG2 inh 82.3 | ABCB1 single pt inactive | ABCG2 confirm inactive | IgMXP3 fluor 70 | CCRF-Adr fluor inactive
CC(C)C(=O)NC(NC(=O)C(C)C)c1ccc([N+](=O)[O-])cc1	none (no result: bCat nuc transl)
Nc1c(-c2ccccc2)c(CSc2nc3ccccc3[nH]2)nn1-c1ccc(Cl)cc1	ABCB1 inh 43.4 | ABCB1 single pt inactive | ABCG2 confirm inactive | IgMXP3 fluor inactive | CCRF-Adr fluor inactive
O=C(Nc1cc(Oc2ccccc2)cc([N+](=O)[O-])c1)C12CC3CC(C1)CC(n1cnc(Cl)n1)(C3)C2	none
N#Cc1ccc(COC(=O)c2ccc(N3CCCC3)c([N+](=O)[O-])c2)cc1	ABCG2 inh 89.8 | ABCB1 single pt inactive | ABCG2 confirm inactive | IgMXP3 fluor inactive | CCRF-Adr fluor inactive
CC(=O)Nc1ccc(S(=O)(=O)N(Cc2ccccc2)C(C)C)cc1	none
Cc1ccc(S(=O)(=O)N2CCN(C(C)C(=O)Nc3ccccc3-c3ccccc3)CC2)cc1 (configuration not stated)	none
O=C1/C(=C/c2ccc(N3CCOCC3)o2)SC(=Nc2ccccc2)N1CCc1c[nH]c2ccccc12	ABCG2 inh 127.4, ABCB1 inh 81.2 | ABCB1 single pt inactive | ABCG2 confirm inactive | IgMXP3 fluor 76.9 | CCRF-Adr fluor 192
COc1ccc(/C=N/NC(=O)CCn2cnc3ccccc32)cc1	none (no result: ABCG2 inh, PKD1 kinase inh, MT stabilize HCS, ABCB1 inh)
COc1ccc(C(=O)COc2ccccc2N2C(=O)C3C4C=CC(C4)C3C2=O)cc1 (configuration not stated)	none (no result: bCat nuc transl)
O=c1cc(-c2ccccc2)[nH][nH]1	ABCB1 inh 81.9 | ABCB1 single pt inactive | ABCG2 confirm inactive | IgMXP3 fluor inactive | CCRF-Adr fluor inactive
CCCCN1C(=O)/C(=C/C=C2\Oc3ccccc3N2CC)SC1=S	ABCG2 inh 89.2 | ABCB1 single pt inactive | ABCG2 confirm inactive | IgMXP3 fluor 162 | CCRF-Adr fluor 423
COCCn1ccc(O)c(Cc2ccccc2)c1=O	none
O=C1NC(=Nc2ccccc2)S/C1=C/c1cccs1	none
COc1ccc(N2CCN(C(=O)c3ccc(NS(=O)(=O)c4ccccc4)cc3)CC2)cc1	ABCG2 inh 83.4 | ABCB1 single pt inactive | ABCG2 confirm inactive | IgMXP3 fluor 62.6 | CCRF-Adr fluor inactive
CCOc1ccc(/C=N/NC(=O)CSc2n[nH]c(=O)[nH]c2=O)cc1OC	none
Cc1ccnc(NC(=O)CCC(=O)N(CC(=O)NC2CCCCC2)C2CCCC2)c1	none (no result: ABCG2 inh, PKD1 kinase inh, MT stabilize HCS, ABCB1 inh)
O=C(N/N=C/c1ccc([N+](=O)[O-])o1)c1cc(-c2ccncc2)nc2ccccc12	none
C1CCCCCC(NCCN2CCNCC2)CCCCC1	none (no result: ABCG2 inh, PKD1 kinase inh, MT stabilize HCS, ABCB1 inh)
C/C(=N\NS(=O)(=O)c1ccc(Cl)cc1)c1ccc(O)cc1	none
COc1ccc(NC(=O)CN2CCN(C3c4ccccc4-c4ccccc43)CC2)c(OC)c1	none | ABCB1 single pt inactive | ABCG2 confirm inactive | IgMXP3 fluor inactive | CCRF-Adr fluor inactive
Cc1cc(C(=O)Cn2nc(C(=O)O)c3ccccc3c2=O)c(C)n1-c1ccc(F)cc1	none
COC(=O)c1ccc(C(C(=O)NC2CCCCC2)N(Cc2ccccc2)C(=O)Cc2cccs2)cc1 (configuration not stated)	ABCB1 inh 48.4 (no result: bCat nuc transl) | ABCB1 single pt inactive | ABCG2 confirm inactive | IgMXP3 fluor inactive | CCRF-Adr fluor inactive
O=C(CNC(=O)c1ccccc1)Nc1cccc(C(F)(F)F)c1	ABCG2 inh active (no result: ABCB1 inh) | ABCB1 single pt inactive | ABCG2 confirm inactive | IgMXP3 fluor 73.3 | CCRF-Adr fluor 33.5
COc1ccccc1CNC(=O)c1cc2sccc2n1C	ABCG2 inh 96.0 | ABCB1 single pt inactive | ABCG2 confirm inactive | IgMXP3 fluor inactive | CCRF-Adr fluor inactive
CC12CCC(C(=O)N/N=C/c3ccc(O)cc3)(OC1=O)C2(C)C (configuration not stated)	none (no result: ABCG2 inh, PKD1 kinase inh, MT stabilize HCS, ABCB1 inh)
COc1ccc(-c2csc3ncnc(Cl)c23)cc1	none
CCN(CC)c1ccc2cc(-c3nc4ccccc4[nH]3)c(=O)oc2c1	none | ABCB1 single pt inactive | ABCG2 confirm inactive | IgMXP3 fluor 122 | CCRF-Adr fluor 296
CCCN1C(=O)/C(=C/C=C2\N(CC)c3ccccc3C2(C)C)SC1=S	ABCB1 inh 69.7 | ABCB1 single pt inactive | ABCG2 confirm inactive | IgMXP3 fluor 96.1 | CCRF-Adr fluor 193
NC(=S)N=Nc1c(O)[nH]c2ccc(F)cc12	none | ABCB1 single pt inactive | ABCG2 confirm inactive | IgMXP3 fluor inactive | CCRF-Adr fluor inactive
Cn1c(=O)[nH]c(=O)c2c1nc(CN1CCN(c3cccc(Cl)c3)CC1)n2CCCc1ccccc1	none
Cc1ccc(C(=O)Nc2ncc(Cc3ccc(F)cc3)s2)o1	none
Cc1ccnc(N/C=C(\C#N)c2nc(-c3cccc(Br)c3)cs2)c1	ABCB1 inh 46.8 | ABCB1 single pt inactive | ABCG2 confirm inactive | IgMXP3 fluor 41.7 | CCRF-Adr fluor 161
CCOC(=O)c1[nH]c(C)c(C(=O)Nc2ccc(C)c(Cl)c2)c1C	none
C=CCN1C(=O)/C(=C\C=C2\N(C)c3ccccc3C2(C)C)SC1=S	ABCG2 inh 189.2, ABCB1 inh 61.0 | ABCB1 single pt inactive | ABCG2 confirm inactive | IgMXP3 fluor 145 | CCRF-Adr fluor 186
O=C(Nc1ccc(C(=O)O)cc1)Nc1ccc(F)cc1F	ABCG2 inh 190.4, ABCB1 inh 51.1 | ABCB1 single pt inactive | ABCG2 confirm inactive | IgMXP3 fluor inactive | CCRF-Adr fluor inactive
O=C(Nc1ccccc1)N1CCN(S(=O)(=O)c2ccccc2)CC1	none

From PubChem
